Activity calls are given as the source filed them. The calls are words filed in the database; no cut-off is given here.
Columns and labels:
[1] = Cytotoxicity against human skin fibroblasts assessed as cell survival at 5 uM after 24 hrs by MTT assay relative to control; set-up: species or system Skin fibroblast; conditions: read-out: Survival
Outline: (§1)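 Cells exposed to agent at 5 µM for 24 h, then growth and viability measured by MTT assay. Survival given as percent of untreated control.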

A-375 [2] = assay: Cytotoxicity against human A375 cells assessed as cell survival at 5 uM after 24 hrs by MTT assay relative to control; format: functional; conditions: A-375, 24 h, read-out: Survival; outline: as §1
A2058 = assay: Cytotoxicity against human A2058 cells assessed as cell survival at 5 uM after 24 hrs by MTT assay relative to control; format: functional; conditions: A2058, 24 h, read-out: Survival; outline: as §1
A-375 [3] = assay: Cell cycle arrest in human A375 cells assessed as accumulation at G2/M phase after 24 hrs by propidium iodide staining-based flow cytometry (reference value: 15.2 +/- 0.6%); format: functional
A-375 [4] = assay: Cell cycle arrest in human A375 cells assessed as accumulation at S phase after 24 hrs by propidium iodide staining-based flow cytometry (reference value: 11.8 +/- 0.1%); format: functional
B16 = assay: Cytotoxicity against mouse B16 cells assessed as cell survival at 5 uM after 24 hrs by MTT assay relative to control; format: functional; conditions: B16, 24 h, read-out: Survival; outline: as §1
HEK-293T = assay: Cytotoxicity against human 293T cells assessed as cell survival at 5 uM after 24 hrs by MTT assay relative to control; format: functional; conditions: read-out: Survival; outline: as §1
A-375 [5] = assay: Cell cycle arrest in human A375 cells assessed as accumulation at sub-G1 phase after 24 hrs by propidium iodide staining-based flow cytometry (reference value: 7.7 +/- 0.1%); format: functional
A-375 [6] = assay: Cell cycle arrest in human A375 cells assessed as accumulation at G1 phase after 24 hrs by propidium iodide staining-based flow cytometry (reference value: 65.3 +/- 0.1%); format: functional
[7] = Cytotoxicity against human RPMI7951 cells assessed as cell survival at 5 uM after 24 hrs by MTT assay relative to control; format: functional; conditions: RPMI-7951, 24 h, read-out: Survival; outline: as §1
Ca9-22 = assay: Cytotoxicity against human Ca9-22 cells assessed as cell survival at 5 uM after 24 hrs by MTT assay relative to control; format: functional; conditions: Ca9-22, 24 h, read-out: Survival; outline: as §1
A-375 [8] = assay: Cytotoxicity against human A375 cells assessed as cell survival at 1 to 5 uM after 12 hrs by MTT assay relative to control; format: functional, cell-based
Outline: (§2)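 A375 cells seeded at 10,000 per well, attached overnight, then exposed in triplicate to 0, 1, 3 or 5 μM for 0, 12 or 24 h; viability by MTT absorbance versus untreated control; IC50 taken as mean of dose-response curves from three experiments.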

A549 = assay: Cytotoxicity against human A549 cells assessed as cell survival at 5 uM after 24 hrs by MTT assay relative to control; format: functional; conditions: A549, 24 h, read-out: Survival; outline: as §1
A-375 [9] = assay: Induction of apoptosis in human A375 cells at 5 uM after 24 hrs by AnnexinV-FITC/propidium iodide staining-based fluorimetric analysis (reference value: 2.6%); format: functional
A-375 [10] = assay: Cytotoxicity against human A375 cells assessed as cell survival after 12 to 24 hrs by MTT assay relative to control; format: functional, cell-based; outline: as §2
A-375 [11] = assay: Induction of apoptosis in human A375 cells assessed as increase in Bax protein level at 5 uM after 24 hrs by Western blotting analysis; format: functional, cell-based
Outline: (§3)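 Lysates from A375 cells exposed 24 h to 5 μM, or to a range of concentrations, immunoblotted with specific antibodies against Bcl-2, Bcl-xL, Bax, Bad, caspase-3 and PARP; actin probed as loading control; three separate experiments.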

A-375 [12] = assay: Cytotoxicity against human A375 cells assessed as cell survival at 1 to 5 uM by MTT assay relative to control; format: functional, cell-based; conditions: TDE = time-dependent effect; outline: as §2
A-375 [13] = assay: Downregulation of cyclin D1 mRNA expression in human A375 cells at 5 uM after 24 hrs by RT-PCR analysis; format: functional, cell-based
Outline: (§4)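 A375 cells treated 24 h at 5 μM; p53, p21, p27 and cyclin D1 transcripts quantified by qPCR, normalised to β-actin in each sample, compared with control.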

A-375 [14] = assay: Upregulation of p27 mRNA expression in human A375 cells at 5 uM after 24 hrs by RT-PCR analysis; format: functional, cell-based; outline: as §4
A-375 [15] = assay: Induction of apoptosis in human A375 cells assessed as increase in Bad protein level at 5 uM after 24 hrs by Western blotting analysis; format: functional, cell-based; outline: as §3
A-375 [16] = assay: Induction of apoptosis in human A375 cells assessed as decrease in Bcl-2 protein level at 5 uM after 24 hrs by Western blotting analysis; format: functional, cell-based; outline: as §3
A-375 [17] = assay: Induction of apoptosis in human A375 cells assessed as decrease in Bcl-XL protein level at 5 uM after 24 hrs by Western blotting analysis; format: functional, cell-based; outline: as §3
A-375 [18] = assay: Upregulation of p53 mRNA expression in human A375 cells at 5 uM after 24 hrs by RT-PCR analysis; format: functional, cell-based; outline: as §4
A-375 [19] = assay: Upregulation of p21 mRNA expression in human A375 cells at 5 uM after 24 hrs by RT-PCR analysis; format: functional, cell-based; outline: as §4

## COc1ccc(-c2cn(C/C=C/COc3cc4c(cc3OC)C(=O)N3CCC[C@H]3C=N4)nn2)cc1
[1]
  viability at 24 h, 5 µM: 104%
A-375 [2]
  viability at 5 µM: 69.2%
A2058
  viability at 5 µM: 49.2%
A-375 [3]
  Activity: 5.1%
A-375 [4]
  Activity: 7.4%
B16
  viability at 5 µM: 75.2%
HEK-293T
  viability at 5 µM: 40%
A-375 [5]
  Activity: 13.9%
A-375 [6]
  Activity: 73.6%
[7]
  viability at 5 µM: 80.1%
Ca9-22
  viability at 5 µM: 84.1%
A-375 [8]
  Activity: inactive
A549
  viability at 5 µM: 81%

## COc1cc2c(cc1O)N=C[C@@H]1CCCN1C2=O
[1]
  viability at 24 h, 5 µM: 89.7%
A-375 [2]
  viability at 5 µM: 52.2%
A2058
  viability at 5 µM: 54.8%
B16
  viability at 5 µM: 66.8%
HEK-293T
  viability at 5 µM: 55.2%
[7]
  viability at 5 µM: 61.6%
Ca9-22
  viability at 5 µM: 94.4%
A549
  viability at 5 µM: 85.4%

## COc1ccc(-c2cn(C/C=C\COc3cc4c(cc3OC)C(=O)N3CCC[C@H]3C=N4)nn2)cc1
A-375 [9]
  Activity: 12.1%
[1]
  viability at 24 h, 5 µM: 90.3%
A-375 [2]
  viability at 5 µM: 38.7%
A-375 [10]
  Activity: Dose-dependent effect
A2058
  viability at 5 µM: 42%
A-375 [11]
  Activity: Active
A-375 [12]
  Activity: tde
A-375 [3]
  Activity: 3.4%
A-375 [4]
  Activity: 7.2%
A-375 [13]
  Activity: Active
B16
  viability at 5 µM: 62.8%
A-375 [14]
  Activity: Active
HEK-293T
  viability at 5 µM: 46.7%
A-375 [5]
  Activity: 7.1%
A-375 [15]
  Activity: Active
A-375 [16]
  Activity: Active
A-375 [6]
  Activity: 82.3%
A-375 [17]
  Activity: Active
[7]
  viability at 5 µM: 66.4%
A-375 [18]
  Activity: Active
Ca9-22
  viability at 5 µM: 55.5%
A-375 [8]
  Activity: inactive
A-375 [19]
  Activity: Active
A549
  viability at 5 µM: 98.2%

## COc1cccc(-c2cn(C/C=C\COc3cc4c(cc3OC)C(=O)N3CCC[C@H]3C=N4)nn2)c1
A-375 [9]
  Activity: 16.4%
[1]
  viability at 24 h, 5 µM: 90.4%
A-375 [2]
  viability at 5 µM: 48.4%
A-375 [10]
  Activity: Dose-dependent effect
A2058
  viability at 5 µM: 40.7%
A-375 [11]
  Activity: Active
A-375 [12]
  Activity: tde
A-375 [3]
  Activity: 3.3%
A-375 [4]
  Activity: 6.7%
A-375 [13]
  Activity: Active
B16
  viability at 5 µM: 74.2%
A-375 [14]
  Activity: Active
HEK-293T
  viability at 5 µM: 42.8%
A-375 [5]
  Activity: 7.7%
A-375 [15]
  Activity: Active
A-375 [16]
  Activity: Active
A-375 [6]
  Activity: 82.3%
A-375 [17]
  Activity: Active
[7]
  viability at 5 µM: 65.3%
A-375 [18]
  Activity: Active
Ca9-22
  viability at 5 µM: 50%
A-375 [8]
  Activity: inactive
A-375 [19]
  Activity: Active
A549
  viability at 5 µM: 100%

## COc1cc2c(cc1OC/C=C/Cn1cc(-c3ccccc3)nn1)N=C[C@@H]1CCCN1C2=O
[1]
  viability at 24 h, 5 µM: 93%
A-375 [2]
  viability at 5 µM: 69.6%
A2058
  viability at 5 µM: 53.3%
A-375 [3]
  Activity: 5.5%
A-375 [4]
  Activity: 9.7%
B16
  viability at 5 µM: 33.9%
HEK-293T
  viability at 5 µM: 78%
A-375 [5]
  Activity: 7%
A-375 [6]
  Activity: 77.8%
[7]
  viability at 5 µM: 79.1%
Ca9-22
  viability at 5 µM: 61.2%
A-375 [8]
  Activity: inactive
A549
  viability at 5 µM: 70%
